Tests used:
Assay type in all cases: functional, cell-based
MCF7 = test: Cytotoxicity against human MCF7 cells after 48 hrs by MTT assay; settings: MCF7, 48 h
How it was run: (§1)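 Cells grown in DMEM with 10% FBS, 5% CO2, 37 °C. Adherent lines plated and left to attach 12 h before dosing; suspension HL-60 plated immediately before dosing; starting density 1 × 10^5 cells/mL. Treated with 0.064, 0.32, 1.6, 8 and 40 μM in triplicate for 48 h; cisplatin as positive control. Viability by MTT; IC50 by Reed–Muench method.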

SMMC-7721 = test: Cytotoxicity against human SMMC7721 cells after 48 hrs by MTT assay; settings: SMMC-7721, 48 h; how it was run: as §1
HL-60 = test: Cytotoxicity against human HL60 cells after 48 hrs by MTT assay; settings: HL-60, 48 h; how it was run: as §1
SW480 = test: Cytotoxicity against human SW480 cells after 48 hrs by MTT assay; settings: SW480, 48 h; how it was run: as §1
A549 = test: Cytotoxicity against human A549 cells after 48 hrs by MTT assay; settings: A549, 48 h; how it was run: as §1

SMILES	IC50 (MCF7) [µM]	IC50 (SMMC-7721) [µM]	IC50 (HL-60) [µM]	IC50 (SW480) [µM]	IC50 (A549) [µM]
C=C(CC[C@@H](C(=O)O)[C@H]1CC[C@H]2C3=CC[C@H]4[C@H](C)[C@@H](O[C@@H]5O[C@@H](C)[C@H](O)[C@@H](O)[C@H]5O)[C@H](OC(C)=O)C[C@]4(C)[C@H]3CC[C@]12C)C(C)C [FRUTICOSIDE E]	> 40	> 40	> 40	> 40	> 40
C=C(CC[C@@H](C(=O)O)[C@H]1CC[C@H]2C3=CC[C@H]4[C@H](C)[C@@H](O)[C@H](O)C[C@]4(C)[C@H]3CC[C@]12C)C(C)C [FRUTICOSIDE B]	> 40	> 40	> 40	> 40	> 40
C/C=C(/CC[C@@H](C(=O)S)[C@H]1CC[C@H]2C3=CC[C@H]4[C@H](C)[C@@H](O[C@@H]5O[C@@H](C)[C@H](O)[C@@H](O)[C@@H]5O)CC[C@]4(C)[C@H]3CC[C@]12C)C(C)C [FRUTICOSIDE G]	> 40	> 40	> 40	> 40	> 40
C=C(C)[C@@H]1CC[C@]2(C(=O)O)CC[C@]3(C)[C@H](CC[C@@H]4[C@@]5(C)[C@H](C=O)[C@H](O)C(C)(C)[C@@H]5CC[C@]43C)[C@@H]12 [ZIZYBERANALIC ACID]	> 40	> 40	> 40	> 40	> 40
C=C(C)[C@@H]1CC[C@]2(C(=O)O)CC[C@]34C(=O)O[C@]5(CC[C@@H]3[C@@H]12)[C@@]4(C)CC[C@]12O[C@]51[C@@H](C)CC2(C)C [BREYNCEANOTHANOLIC ACID]	12.7	14.3	10.2	20	14.5
C=C(CC[C@@H](C(=O)O)[C@H]1CC[C@H]2C3=CC[C@H]4[C@H](C)[C@@H](O[C@@H]5O[C@@H](C)[C@H](O)[C@@H](O)[C@@H]5O)[C@H](O)C[C@]4(C)[C@H]3CC[C@]12C)C(C)C [FRUTICOSIDE C]	> 40	> 40	> 40	> 40	> 40
C=C(CC[C@@H](C(=O)S)[C@H]1CC[C@H]2C3=CC[C@H]4[C@H](C)[C@@H](O[C@@H]5O[C@@H](C)[C@H](O)[C@@H](O)[C@@H]5O)[C@H](OC(C)=O)C[C@]4(C)[C@H]3CC[C@]12C)C(C)C [FRUTICOSIDE F]	> 40	> 40	> 40	> 40	> 40
C=C(CC[C@@H](CO)[C@H]1CC[C@H]2C3=CC[C@H]4[C@H](C)[C@@H](O)[C@H](O)C[C@]4(C)[C@H]3CC[C@]12C)C(C)C [FRUTICOSIDE A]	15.4	18.5	3	18.4	15.7
C=C(CC[C@@H](C(=O)O)[C@H]1CC[C@H]2C3=CC[C@H]4[C@H](C)[C@@H](O[C@@H]5O[C@@H](C)[C@H](O)[C@@H](O)[C@@H]5O)[C@H](OC(C)=O)C[C@]4(C)[C@H]3CC[C@]12C)C(C)C [FRUTICOSIDE D]	> 40	> 40	> 40	> 40	> 40
C=C(C)[C@@H]1CC[C@]2(C(=O)O)CC[C@]3(C)[C@H](CC[C@@H]4[C@@]5(C)[C@H](C(=O)O)[C@H](O)C(C)(C)[C@@H]5CC[C@]43C)[C@@H]12 [EPICEANOTHIC ACID]	> 40	> 40	> 40	> 40	> 40
